Experimental findings from PubChem BioAssay are described below.

Active and inactive are the calls of the source.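 How the source made its calls, unless noted: active means viability at or under a set limit in both replicates, limit being median viability minus 3 SD (cut at about 48% in these data, passing the limit was not always enough); inconclusive means at or under the limit in just one replicate; inactive means at or above the limit in both replicates.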

Test [1] can be described thus: reducers of endogenous Her2 protein level, primary screen, SKBR3 breast tumor cells, AlphaScreen, ATP viability (AID 461;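 active means Her2 level under about 52% in both replicate screens, with viability over 70% of control, limit read from the data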;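 on Her2 level: lower value means less Her2 protein in the cells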;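 on viability: percent of carrier control wells set as 100% viability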). Conditions: 18-24 h, measured here: SKBR3 viability, ATP luminescence, at 10 µM.
The target in test [2] is Receptor tyrosine-protein kinase erbB-2 (Homo sapiens) (UniProt P04626). The test is described as above. Conditions: 18-24 h, at 10 µM, stronger effect = lower value.
The nature of test [3]: SK-BR-3 cell growth inhibitors, pilot screen, 24 h, human (AID 572;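 active means viability at or below 10% of carrier control in both of two separate runs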;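 further: compound exposure lasted between 18 and 24 h rather than exactly 24 h; 100% = carrier-treated control wells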). Conditions: SK-BR-3 viability, CellTiter-Glo luminescence, at 10 µM, stronger effect = lower value.
The nature of test [4]: HUVEC growth inhibition – cell-based, human, primary screen (AID 575;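 active means viability at or below 30% in both replicate assays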;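 further: 100% = median of untreated cell wells with 0.1% DMSO on each plate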). As to conditions: HUVEC proliferation, CellTiter-Glo luminescence, 72 h; at 10 µM; stronger effect = lower value. The essentials:
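System: primary human umbilical vein endothelial cells; Quantity: 1250 endothelial cells in each well; Buffer or medium: supplemented EBM, 2% fetal bovine serum; Doses: one dose, 10 µM final, 0.1% DMSO; Incubation: 72 h compound incubation; Technique: ATP-based CellTiter-Glo luminescent read; Evaluation: percent of median DMSO-control luminescence; Controls: vehicle and MePR control wells.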

A short description of test [5]: growth inhibitors of H69AR lung tumor, primary screen, human, duplicate replicates (AID 580).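 Further: 100% = mean luminescence of untreated wells and 0% = no signal.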 As to conditions: H69AR lung tumor cells viability, ATP luminescence, 72 h; at 10 µM; stronger effect = lower value.
The nature of test [6]: reversal of MRP1-mediated doxorubicin resistance, pilot screen, H69AR cells, doxorubicin co-treatment (AID 601;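 active means viability loss from added drug above about 55%, and viability with drug at most 40%, in both replicates, limit read from the data, passing the limit was not always enough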). Conditions: CellTiter-Glo, 72 h, at 10 µM; for differential viability (reversal): stronger effect = higher value.
Test [7] can be described thus: 384-well plate pilot, post-Golgi transport modulator project, inhibition of yeast transport mutant growth (AID 636; in the data active means inhibition above about 31%). As to conditions: absorbance 615 nm, about 18 h, stronger effect = higher value.
Test [8] can be described thus: growth suppression of yeast trafficking mutant, preliminary HTS, modulators of trafficking downstream of Golgi apparatus project, 1536-format plate, OD 615 nm (AID 637; in the data active means inhibition above about 30%). As to conditions: yeast transport mutant growth, absorbance 615 nm, 18 h; stronger effect = higher value.
Setting [9] is: H69AR cells + 2 uM doxorubicin, measured here: viability with 2 uM doxorubicin, stronger effect = lower value.
Setting [10] is: H69AR cells, compound alone cytotoxicity.

Chain of Receptor tyrosine-protein kinase erbB-2 (Homo sapiens) (P04626 whole entry, looked up): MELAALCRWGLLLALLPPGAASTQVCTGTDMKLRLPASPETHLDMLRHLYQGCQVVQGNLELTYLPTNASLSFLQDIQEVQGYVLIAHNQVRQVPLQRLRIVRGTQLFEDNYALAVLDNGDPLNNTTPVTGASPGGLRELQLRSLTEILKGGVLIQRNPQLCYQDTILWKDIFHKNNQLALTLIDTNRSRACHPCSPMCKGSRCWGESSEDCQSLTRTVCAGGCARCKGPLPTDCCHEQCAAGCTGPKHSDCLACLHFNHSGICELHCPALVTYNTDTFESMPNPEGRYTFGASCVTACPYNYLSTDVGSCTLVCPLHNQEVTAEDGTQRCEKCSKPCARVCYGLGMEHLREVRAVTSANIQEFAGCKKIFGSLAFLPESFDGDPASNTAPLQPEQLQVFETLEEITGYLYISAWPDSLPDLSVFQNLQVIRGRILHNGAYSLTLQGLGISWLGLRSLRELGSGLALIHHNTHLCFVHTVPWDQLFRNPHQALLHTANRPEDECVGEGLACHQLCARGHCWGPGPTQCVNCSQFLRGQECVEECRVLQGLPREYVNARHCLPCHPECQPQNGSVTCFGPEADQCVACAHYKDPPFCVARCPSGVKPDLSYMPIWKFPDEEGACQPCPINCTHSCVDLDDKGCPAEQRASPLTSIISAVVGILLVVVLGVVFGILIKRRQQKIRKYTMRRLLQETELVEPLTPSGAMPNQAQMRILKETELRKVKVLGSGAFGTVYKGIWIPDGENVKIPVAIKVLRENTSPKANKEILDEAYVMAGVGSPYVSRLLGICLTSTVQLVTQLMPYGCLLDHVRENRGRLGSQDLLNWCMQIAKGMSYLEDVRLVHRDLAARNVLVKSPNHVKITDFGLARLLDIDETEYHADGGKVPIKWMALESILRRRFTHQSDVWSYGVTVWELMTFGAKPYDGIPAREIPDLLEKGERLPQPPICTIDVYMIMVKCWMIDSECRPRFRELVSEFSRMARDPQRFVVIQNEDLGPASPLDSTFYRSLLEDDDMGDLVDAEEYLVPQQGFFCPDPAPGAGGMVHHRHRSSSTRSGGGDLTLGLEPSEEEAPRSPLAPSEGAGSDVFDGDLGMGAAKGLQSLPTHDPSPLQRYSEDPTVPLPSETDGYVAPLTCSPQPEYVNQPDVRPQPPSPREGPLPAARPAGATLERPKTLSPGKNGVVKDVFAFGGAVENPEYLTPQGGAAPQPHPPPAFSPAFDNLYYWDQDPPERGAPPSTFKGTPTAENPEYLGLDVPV

On to `O=c1[nH]c2cccnc2n1Cc1ccco1`, for which the viability in test [1] was 90%; in test [3], 90% (inactive); in test [4], 107% (inactive); in test [5], 97.5% (inactive); in test [6] (setting [9]) it was 83.8%; in test [6] (setting [10]) it was 97.5%. Also, in test [2], the Her2 level was 88% (inactive). In addition, in test [6] (H69AR cells + 2 uM doxorubicin), the differential viability (reversal) is 13.8% (inactive). For the same compound, the inhibition is -4.32% (inactive) in test [7] and 0.83% (inactive) in test [8].
On to `O=C(OCC#CCSc1nc2ccccc2o1)c1ccco1`, for which the viability in test [1] was 112%; in test [3], 112% (inactive); in test [4], 80.4% (inactive); in test [5], 80.4% (inactive); in test [6] (setting [9]) it was 82.2%; in test [6] (setting [10]), 80.4%. Besides, the Her2 level in test [2] is 84% (inactive). For the same compound, the differential viability (reversal) in test [6] (H69AR cells + 2 uM doxorubicin) is -1.78% (inactive). Moreover, the values for the inhibition in test [7] and in test [8] were -6.67% (inactive) and -7.7% (inactive), respectively.
As to `Cn1c(/C(C#N)=C/Nc2ccccn2)nc2ccccc21`, the viability in test [1] is 75%; in test [3] it was 75% (inactive); in test [4] it was 110% (inactive); in test [5], 73.5% (inactive); in test [6] (setting [9]) it was 85.9%; in test [6] (setting [10]) it was 73.5%. Besides, the Her2 level in test [2] is 106% (inactive). Also, in test [6] (H69AR cells + 2 uM doxorubicin), the differential viability (reversal) is -12.4% (inactive). Further, the inhibition in test [7] is 4.47% (inactive); in test [8] it was 29.5% (inactive).
For the compound `CCC(C)n1[nH]c(=O)c2c(C)cc(C)nc21` (stereo not given), the viability in test [1] was 97.5%; in test [3], 97.5% (inactive); in test [4], 95.8% (inactive); in test [5], 98.8% (inactive); in test [6] (setting [9]), 88.9%; in test [6] (setting [10]), 98.8%. Further, in test [2], the Her2 level was 91.5% (inactive). The differential viability (reversal) in test [6] (H69AR cells + 2 uM doxorubicin) was 9.86% (inactive). The inhibition was -5.26% (inactive) in test [7] and -1.64% (inactive) in test [8].
`Cc1cc(/C=N/n2cnnc2)c(C)n1-c1ccc(Cl)cc1Cl`: the viability was 99.5% in test [1]; 99.5% (inactive) in test [3]; 92.3% (inactive) in test [4]; 90.6% (inactive) in test [5]; 80.5% in test [6] (setting [9]); 90.6% in test [6] (setting [10]). Besides, the Her2 level in test [2] is 64.5% (inactive). Also, the differential viability (reversal) in test [6] (H69AR cells + 2 uM doxorubicin) is 10.1% (inactive). Further, the results for the inhibition in test [7] and in test [8] were -5.54% (inactive) and -6.17% (inactive), respectively.
As to `CSCCC(C(=O)Nc1ccc2c(c1)OCO2)N1C(=O)c2ccccc2C1=O` (stereo not given), the viability is 91% in test [1]; 91% (inactive) in test [3]; 88.1% (inactive) in test [4]; 96.4% (inactive) in test [5]; 92% in test [6] (setting [9]); 96.4% in test [6] (setting [10]). Moreover, the Her2 level in test [2] is 79% (inactive). Also, the differential viability (reversal) in test [6] (H69AR cells + 2 uM doxorubicin) is 4.44% (inactive). For the same compound, the inhibition in test [7] is -1.3% (inactive); in test [8], -1.43% (inactive).
For the compound `COc1ccc(-c2nnc3ccc(SC(C(C)=O)C(C)=O)nn23)cc1OC`, the viability in test [1] was 90%; in test [3], 90% (inactive); in test [4], 87.8% (inactive); in test [5] it was 82.9% (inactive); in test [6] (setting [9]) it was 78%; in test [6] (setting [10]) it was 82.9%. Further, in test [2], the Her2 level is 86.5% (inactive). In addition, the differential viability (reversal) in test [6] (H69AR cells + 2 uM doxorubicin) was 4.92% (inactive). For the same compound, the results for the inhibition in test [7] and in test [8] were -6.62% (inactive) and 6.17% (inactive), respectively.
As to `COC(=O)C1=C(C)NC(C)=C(C(=O)OC)C1c1cc2cc(C)ccc2[nH]c1=O`, the viability in test [1] is 103%; in test [3], 103% (inactive); in test [4] it was 84.6% (inactive); in test [5], 79.4% (inactive); in test [6] (setting [9]) it was 72.6%; in test [6] (setting [10]), 79.4%. Moreover, in test [2], the Her2 level is 66% (inactive). The differential viability (reversal) in test [6] (H69AR cells + 2 uM doxorubicin) was 6.74% (inactive). In addition, the inhibition is -3.29% (inactive) in test [7] and 3.45% (inactive) in test [8].
On to `CCSc1nnc(NC(=O)C(CC)(C(F)(F)F)C(F)(F)F)s1`, for which the viability was 79.5% in test [1]; 79.5% (inactive) in test [3]; 68.9% (inactive) in test [4]; 74% (inactive) in test [5]; 73.4% in test [6] (setting [9]); 74% in test [6] (setting [10]). Further, the Her2 level in test [2] is 120% (inactive). In addition, in test [6] (H69AR cells + 2 uM doxorubicin), the differential viability (reversal) is 0.58% (inactive). For the same compound, the inhibition in test [7] was 0.41% (inactive); in test [8], 33.3% (active).
Take `COc1ccc(CN(Cc2nc3ccccc3c(=O)[nH]2)C(=O)NC2CCCCC2)cc1`: the viability is 95.5% in test [1]; 95.5% (inactive) in test [3]; 91.4% (inactive) in test [4]; 90.2% (inactive) in test [5]; 89.4% in test [6] (setting [9]); 90.2% in test [6] (setting [10]). Further, the Her2 level in test [2] is 71% (inactive). Moreover, the differential viability (reversal) in test [6] (H69AR cells + 2 uM doxorubicin) is 0.78% (inactive). The figures for the inhibition in test [7] and in test [8] were -4.61% (inactive) and -0.5% (inactive), respectively.
On to `COc1ccc(-c2noc(CN(C(=O)C(C)(C)C)C(C)C)n2)cc1`, for which the viability is 96% in test [1]; 96% (inactive) in test [3]; 102% (inactive) in test [4]; 109% (inactive) in test [5]; 91.3% in test [6] (setting [9]); 109% in test [6] (setting [10]). The Her2 level in test [2] was 102% (inactive). In test [6] (H69AR cells + 2 uM doxorubicin), the differential viability (reversal) was 17.6% (inactive). The inhibition in test [7] is -4.61% (inactive); in test [8] it was -6.83% (inactive).
For `COc1ccc(-c2cc(C(F)(F)F)n3ncc(C(=O)NCC4CCCO4)c3n2)cc1` (stereo not given), the viability in test [1] was 84%; in test [3], 84% (inactive); in test [4], 78.9% (inactive); in test [5] it was 41.7% (active); in test [6] (setting [9]), 47.6%; in test [6] (setting [10]), 41.7%. The Her2 level in test [2] is 116% (inactive). Besides, the differential viability (reversal) in test [6] (H69AR cells + 2 uM doxorubicin) was -5.95% (inactive). In addition, the inhibition in test [7] was -1.54% (inactive); in test [8], -3.67% (inactive).
On to `Cc1ccc(NC(=O)CSc2nnc(CSc3nc(C)cc(C)n3)n2Cc2ccco2)c(C)c1`, for which the viability in test [1] is 88%; in test [3] it was 88% (inactive); in test [4], 96.9% (inactive); in test [5], 80.8% (inactive); in test [6] (setting [9]), 64.7%; in test [6] (setting [10]), 80.8%. Also, the Her2 level in test [2] was 96% (inactive). In addition, the differential viability (reversal) in test [6] (H69AR cells + 2 uM doxorubicin) was 16.1% (inactive). In addition, the inhibition in test [7] was 0.8% (inactive); in test [8] it was -6.72% (inactive).
As to `COc1cccc(-n2ccnc2SCC(=O)N2CCc3ccccc32)c1`, the viability is 94.5% in test [1]; 94.5% (inactive) in test [3]; 109% (inactive) in test [4]; 102% (inactive) in test [5]; 107% in test [6] (setting [9]); 102% in test [6] (setting [10]). Moreover, the Her2 level in test [2] was 102% (inactive). For the same compound, in test [6] (H69AR cells + 2 uM doxorubicin), the differential viability (reversal) is -5.1% (inactive). The inhibition in test [7] was 0.93% (inactive); in test [8], -3.06% (inactive).
`CCOC(=O)c1cccc(NC(=O)Cn2cnc3c2c(=O)n(C)c(=O)n3C)c1`: the viability was 104% in test [1]; 104% (inactive) in test [3]; 102% (inactive) in test [4]; 91.2% (inactive) in test [5]; 97.5% in test [6] (setting [9]); 91.2% in test [6] (setting [10]). The Her2 level in test [2] was 91.5% (inactive). In test [6] (H69AR cells + 2 uM doxorubicin), the differential viability (reversal) was -6.33% (inactive). Besides, the results for the inhibition in test [7] and in test [8] were -2.97% (inactive) and -9.33% (inactive), respectively.
Turning to `CCn1c(=O)cc(SCC(=O)N2CCOCC2)c2ccccc21`, the viability is 92% in test [1]; 92% (inactive) in test [3]; 63.1% (inactive) in test [4]; 85.4% (inactive) in test [5]; 68% in test [6] (setting [9]); 85.4% in test [6] (setting [10]). Further, the Her2 level in test [2] is 75% (inactive). Besides, the differential viability (reversal) in test [6] (H69AR cells + 2 uM doxorubicin) was 17.4% (inactive). Besides, the inhibition in test [7] is -6.05% (inactive); in test [8], -3.45% (inactive).
